Measured values: ChEMBL document CHEMBL1144537, “Synthesis of a non-cationic, water-soluble perylenetetracarboxylic diimide and its interactions with G-quadruplex-forming DNA” (Bioorg Med Chem, 2007)
Active and inactive are the calls of the source. The calls are words filed in the database; no cut-off is given here.

What was measured:
[1] = species: Homo sapiens; experiment: Induction of tetramer formation in human telomeric repeat 2HTR G-rich ssDNA
[2] = Binding affinity to 32 base containing complementary human telomeric repeat C-rich ssDNA by fluorescence quenching assay
How it was run: (§1)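 Ligand held at fixed 34–168 nM in 10 mM Tris–HCl (pH 8.0) with 100 mM KCl and 1 mM EDTA, then titrated with G-rich strand, C-rich complement, or duplex made by mixing both. Each addition mixed 2 min at 25 °C. Excitation 450 nm; quenching at 545 nm read. Kd fitted by nonlinear least squares to non-interacting-site mass-action model; triplicate titrations, mean ± SD.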

[3] = species: Homo sapiens; experiment: Induction of dimer formation in human telomeric repeat 2HTR G-rich ssDNA
[4] = Binding affinity to 32 base containing human telomeric repeat G-rich ssDNA by fluorescence quenching assay; how it was run: as §1
[5] = Binding affinity to double stranded human telomeric repeat by fluorescence quenching assay; how it was run: as §1
[6] = Binding affinity to human double stranded nuclease hypersensitive region of c-MYC gene NHE-27 by fluorescence quenching assay; how it was run: as §1
[7] = Binding affinity to human nuclease hypersensitive region of c-MYC gene NHE-27 by fluorescence quenching assay; how it was run: as §1
[8] = species: Homo sapiens; experiment: Induction of dimer formation in human nuclease hypersensitive region of c-MYC gene NHE-27 G-rich ssDNA
[9] = species: Homo sapiens; experiment: Induction of tetramer formation in human nuclease hypersensitive region of c-MYC gene NHE-27 G-rich ssDNA
[10] = Binding affinity to complementary nuclease hypersensitive region of c-MYC gene NHE-27 by fluorescence quenching assay; design: species or system Homo sapiens; how it was run: as §1

Structure (SMILES)	Activity [1]	Kd [2] [nM]	Activity [3]	Kd [4] [nM]	Kd [5] [nM]	Kd [6] [nM]	Kd [7] [nM]	Activity [8]	Activity [9]	Kd [10] [nM]
O=C1c2ccc3c4ccc5c6c(ccc(c7ccc(c2c37)C(=O)N1CCN1CCCCC1)c64)C(=O)N(CCN1CCCCC1)C5=O	Active	10	Active	3.4	30	6.6	5.5	Active	Active	–
COCCOCCOCC(COCCOCCOC)N1C(=O)c2ccc3c4ccc5c6c(ccc(c7ccc(c2c37)C1=O)c64)C(=O)N(C(COCCOCCOC)COCCOCCOC)C5=O	inactive	> 20000	inactive	> 20000	> 20000	14800	980	inactive	inactive	> 20000
